One experiment has as its system K562. In words: Cytotoxicity against human K562 cells after 72 hrs by MTT assay. Type of experiment: functional, cell-based. Particulars: K562, 72 h. The gist of the method: (§1)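 MTT colorimetric read-out per a previously described method. K-562 (human leukemia) used 10-hydroxycamptothecine as positive control, U87MG (human spongioblastoma) used nimustine. IC50 read from dose-response curves as the concentration causing 50% reduction in absorption versus control cells. Mean of three independent experiments, triplicate wells per concentration.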

Experiment [1] in a line: Cytotoxicity against human U87MG cells after 72 hrs by MTT assay. In kind it is functional, cell-based, U-87MG ATCC. The settings on record: U-87 MG. Summed up: as §1
In another experiment the test system is Bel-7402. Put plainly: Cytotoxicity against human Bel7402 cells after 72 hrs by SRB assay. In kind it is functional, cell-based. Particulars: Bel-7402, 72 h. The gist of the method: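 Human hepatoma BEL-7402 cells, sulforhodamine B protein stain per a reported method. Dose-response curves plotted; IC50 taken as the concentration giving 50% lower absorption than control cells. Means of three independent experiments, each concentration in triplicate wells. 10-Hydroxycamptothecine as positive control.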
(In SRB staining, fixed cells bind dye roughly in proportion to their protein.)

In a further experiment the target is Tubulin (Sus scrofa) (UniProt P02554+P02550). Put plainly: Induction of pig brain tubulin polymerization at 10 ug/ml.

The source made the active and inactive calls. No cut-off for these calls is given here.

Tubulin (Sus scrofa), sequence (P02550 whole entry, looked up): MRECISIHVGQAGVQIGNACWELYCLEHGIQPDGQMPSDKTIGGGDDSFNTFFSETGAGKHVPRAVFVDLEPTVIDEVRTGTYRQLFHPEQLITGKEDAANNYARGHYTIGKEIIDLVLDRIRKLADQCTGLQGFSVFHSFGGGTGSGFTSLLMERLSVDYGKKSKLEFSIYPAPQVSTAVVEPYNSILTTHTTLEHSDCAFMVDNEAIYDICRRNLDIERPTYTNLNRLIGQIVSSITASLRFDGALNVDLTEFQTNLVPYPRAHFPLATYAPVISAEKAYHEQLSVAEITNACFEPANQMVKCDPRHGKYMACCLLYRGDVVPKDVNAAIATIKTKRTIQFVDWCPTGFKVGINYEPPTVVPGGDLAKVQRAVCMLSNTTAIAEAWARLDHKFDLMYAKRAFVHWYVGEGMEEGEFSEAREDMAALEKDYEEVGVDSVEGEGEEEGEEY
Tubulin (Sus scrofa), sequence (P02554 whole entry, looked up): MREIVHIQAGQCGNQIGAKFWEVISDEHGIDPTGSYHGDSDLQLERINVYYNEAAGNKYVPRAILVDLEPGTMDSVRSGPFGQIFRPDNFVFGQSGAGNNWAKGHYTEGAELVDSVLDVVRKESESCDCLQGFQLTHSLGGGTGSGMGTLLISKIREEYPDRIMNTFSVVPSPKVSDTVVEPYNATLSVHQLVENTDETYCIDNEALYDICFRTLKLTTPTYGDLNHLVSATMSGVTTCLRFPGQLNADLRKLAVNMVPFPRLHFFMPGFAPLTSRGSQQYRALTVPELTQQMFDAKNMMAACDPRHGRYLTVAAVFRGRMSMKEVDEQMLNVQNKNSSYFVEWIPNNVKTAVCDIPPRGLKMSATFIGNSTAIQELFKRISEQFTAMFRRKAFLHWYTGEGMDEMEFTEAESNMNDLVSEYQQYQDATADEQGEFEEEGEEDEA

As a reminder, the IC50 is the concentration that gives 50% inhibition. Read a high IC50 as weaker potency in that assay. As to `CCC(CC[C@@H](C)[C@H]1[C@H](O[C@@H]2O[C@@H]([C@@H](O)COC)[C@H](O[C@@H]3O[C@@H]([C@@H](O)COC)[C@H](O)[C@H]3O)[C@H]2O)CC2=C3[C@@H](O)[C@@H](O)[C@H]4C[C@H](O)CC[C@]4(C)[C@H]3CC[C@@]21C)C(C)C` (mixture of isomers), the concentration for half-maximal inhibition (IC50) with K562 is 2.8 µM; in experiment [1] it was more than 24.5 µM; in the experiment on Bel-7402, 4.9 µM. In addition, the outcome on Tubulin (Sus scrofa) was inactive.
In the case of `CCC(CC[C@@H](C)[C@H]1[C@H](O[C@@H]2O[C@@H]([C@@H](O)COC)[C@H](O)[C@H]2O)CC2=C3[C@@H](O[C@@H]4O[C@@H]([C@@H](O)COC)[C@H](O)[C@H]4O)[C@@H](O)[C@H]4C[C@H](O)CC[C@]4(C)[C@H]3CC[C@@]21C)C(C)C` (mixture of isomers), the results for the IC50 (with K562; in experiment [1]; in the experiment on Bel-7402) were 0.6 µM, 3.6 µM and 2.7 µM, respectively.
Consider `COC[C@H](O)[C@@H]1O[C@@H](O[C@@H]2[C@@H](O)[C@H](O[C@@H]3CC4=C5[C@@H](O)[C@@H](O)[C@H]6C[C@H](O)CC[C@]6(C)[C@H]5CC[C@]4(C)[C@H]3[C@H](C)CCCC(C)C)O[C@H]2[C@@H](O)COC)[C@H](O)[C@H]1O` [ANTHENOSIDE E], for which the IC50 is 6.1 µM with K562, more than 25.4 µM in experiment [1] and 8.3 µM in the experiment on Bel-7402. In addition, the outcome at Tubulin (Sus scrofa) was inactive.
On the same counts, the results for `C=C(CC[C@@H](C)[C@H]1[C@H](O[C@@H]2O[C@@H]([C@@H](O)COC)[C@H](O[C@@H]3O[C@@H]([C@@H](O)COC)[C@H](O)[C@H]3O)[C@H]2O)CC2=C3[C@@H](O)[C@@H](O)[C@H]4C[C@H](O)CC[C@]4(C)[C@H]3CC[C@@]21C)C(C)C` [ANTHENOSIDE G] are 4.6 µM, more than 25.1 µM, 5.5 µM and “inactive”.
As to `CC[C@@]1(O)C(=O)OCc2c1cc1n(c2=O)Cc2cc3cc(O)ccc3nc2-1` [HYDROXYCAMPTOTHECIN], the IC50 with K562 came out at 0.16 µM; with Bel-7402 it was 0.36 µM.
`Cc1ncc(CNC(=O)N(CCCl)N=O)c(N)n1` [NIMUSTINE] came in with an IC50 in experiment [1] of 0.84 µM. This lies in the sub-micromolar range.

Values taken from ChEMBL document CHEMBL1157070, “Polyhydroxysteroidal glycosides from the starfish Anthenea chinensis” (J Nat Prod, 2010).
